Test results as given in ChEMBL document CHEMBL4325828, “The Design, Synthesis, and Characterizations of Spore Germination Inhibitors Effective against an Epidemic Strain of Clostridium difficile” (J Med Chem, 2018).

What follows are compounds tested on Clostridioides difficile (assay: (§1) Antibacterial activity against Clostridium difficile R20291 assessed as inhibition of spore germination in presence of 6 mM taurocholate and 12 mM glycine measured every minute for 2 hrs by standard optical density assay).
Format: functional, organism-based
Summary of the method: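 IC50 was determined on R20291 spores across a range of compound concentrations in sodium phosphate medium with 6 mM taurocholate and 12 mM glycine. Germination was read as the decrease in absorbance at 580 nm.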

Compound | IC50 [µM]
COc1cccc(NC(=O)CC[C@@H](C)[C@H]2CC[C@H]3[C@@H]4[C@H](O)C[C@@H]5C[C@H](O)CC[C@]5(C)[C@H]4C[C@H](O)[C@]23C)c1 | 78
C[C@H](CCC(=O)Nc1ccc(O)cc1)[C@H]1CC[C@H]2[C@@H]3[C@H](O)C[C@@H]4C[C@H](O)CC[C@]4(C)[C@H]3C[C@H](O)[C@]12C | 36
C[C@H](CCC(=O)Nc1cccc(F)c1)[C@H]1CC[C@H]2[C@@H]3[C@H](O)C[C@@H]4C[C@H](O)CC[C@]4(C)[C@H]3C[C@H](O)[C@]12C | 16
COc1ccccc1NC(=O)CC[C@@H](C)[C@H]1CC[C@H]2[C@@H]3[C@H](O)C[C@@H]4C[C@H](O)CC[C@]4(C)[C@H]3C[C@H](O)[C@]12C | 9.8

These compounds were tested on Clostridioides difficile (assay: as §1, with “germination by measuring heat activated spore germination levels at 125 uM” for “germination”, “assay relative to control” for “assay”).
Format: functional
Parameters: scale not given: the % may be the effect or the level left
Summary of the method: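 R20291 spores were screened at a single 125 µM concentration, with germination followed as the fall in absorbance at 580 nm. Compounds not soluble at 125 µM by visual inspection were discarded. Inhibition is relative to untreated spore samples.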

Compound | Activity [%]
C[C@H](CCC(=O)NCc1ccc(S(N)(=O)=O)cc1)[C@H]1CC[C@H]2[C@@H]3[C@H](O)C[C@@H]4C[C@H](O)CC[C@]4(C)[C@H]3C[C@H](O)[C@]12C | 109
C[C@H](CCC(=O)Nc1cccc(S(=O)(=O)O)c1)[C@H]1CC[C@H]2[C@@H]3[C@H](O)C[C@@H]4C[C@H](O)CC[C@]4(C)[C@H]3C[C@H](O)[C@]12C | 102
C[C@H](CCC(=O)NCCCO)[C@H]1CC[C@H]2[C@@H]3[C@H](O)C[C@@H]4C[C@H](O)CC[C@]4(C)[C@H]3C[C@H](O)[C@]12C | 92
Cc1csc(NC(=O)CC[C@@H](C)[C@H]2CC[C@H]3[C@@H]4[C@H](O)C[C@@H]5C[C@H](O)CC[C@]5(C)[C@H]4C[C@H](O)[C@]23C)n1 | 84
C[C@H](CCC(=O)Nc1ccc(NC(=O)OC(C)(C)C)cc1)[C@H]1CC[C@H]2[C@@H]3[C@H](O)C[C@@H]4C[C@H](O)CC[C@]4(C)[C@H]3C[C@H](O)[C@]12C | 100
C[C@H](CCC(=O)NCCCN1C(=O)C(=O)c2ccccc21)[C@H]1CC[C@H]2[C@@H]3[C@H](O)C[C@@H]4C[C@H](O)CC[C@]4(C)[C@H]3C[C@H](O)[C@]12C | 95
COc1ccc(NC(=O)CC[C@@H](C)[C@H]2CC[C@H]3[C@@H]4[C@H](O)C[C@@H]5C[C@H](O)CC[C@]5(C)[C@H]4C[C@H](O)[C@]23C)c(OC)c1 | 93
C[C@H](CCC(=O)NCc1ccc(N)cc1)[C@H]1CC[C@H]2[C@@H]3[C@H](O)C[C@@H]4C[C@H](O)CC[C@]4(C)[C@H]3C[C@H](O)[C@]12C | 104
COc1ccc(CCNC(=O)CC[C@@H](C)[C@H]2CC[C@H]3[C@@H]4[C@H](O)C[C@@H]5C[C@H](O)CC[C@]5(C)[C@H]4C[C@H](O)[C@]23C)c(OC)c1 | 101
C[C@H](CCC(=O)Nc1cccc(C(N)=O)c1)[C@H]1CC[C@H]2[C@@H]3[C@H](O)C[C@@H]4C[C@H](O)CC[C@]4(C)[C@H]3C[C@H](O)[C@]12C | 85
C[C@H](CCC(=O)NCc1ccccc1N)[C@H]1CC[C@H]2[C@@H]3[C@H](O)C[C@@H]4C[C@H](O)CC[C@]4(C)[C@H]3C[C@H](O)[C@]12C | 95
COc1ccc(CNC(=O)CC[C@@H](C)[C@H]2CC[C@H]3[C@@H]4[C@H](O)C[C@@H]5C[C@H](O)CC[C@]5(C)[C@H]4C[C@H](O)[C@]23C)c(OC)c1 | 85
C[C@H](CCC(=O)NCc1ccc([N+](=O)[O-])cc1)[C@H]1CC[C@H]2[C@@H]3[C@H](O)C[C@@H]4C[C@H](O)CC[C@]4(C)[C@H]3C[C@H](O)[C@]12C | 88
C[C@H](CCC(=O)NCCCCNC(=O)OC(C)(C)C)[C@H]1CC[C@H]2[C@@H]3[C@H](O)C[C@@H]4C[C@H](O)CC[C@]4(C)[C@H]3C[C@H](O)[C@]12C | 117
CCOC(=O)CCCNC(=O)CC[C@@H](C)[C@H]1CC[C@H]2[C@@H]3[C@H](O)C[C@@H]4C[C@H](O)CC[C@]4(C)[C@H]3C[C@H](O)[C@]12C | 95
C[C@H](CCC(=O)NCCCN1C(=O)c2ccccc2C1=O)[C@H]1CC[C@H]2[C@@H]3[C@H](O)C[C@@H]4C[C@H](O)CC[C@]4(C)[C@H]3C[C@H](O)[C@]12C | 82
COC(=O)C(NC(=O)CC[C@@H](C)[C@H]1CC[C@H]2[C@@H]3[C@H](O)C[C@@H]4C[C@H](O)CC[C@]4(C)[C@H]3C[C@H](O)[C@]12C)C(C)C (stereo partly specified) | 100
C[C@H](CCC(=O)NCCC#N)[C@H]1CC[C@H]2[C@@H]3[C@H](O)C[C@@H]4C[C@H](O)CC[C@]4(C)[C@H]3C[C@H](O)[C@]12C | 112
COc1cc(CNC(=O)CC[C@@H](C)[C@H]2CC[C@H]3[C@@H]4[C@H](O)C[C@@H]5C[C@H](O)CC[C@]5(C)[C@H]4C[C@H](O)[C@]23C)cc(OC)c1 | 99
C[C@H](CCC(=O)Nc1cccc(NC(=O)OC(C)(C)C)c1)[C@H]1CC[C@H]2[C@@H]3[C@H](O)C[C@@H]4C[C@H](O)CC[C@]4(C)[C@H]3C[C@H](O)[C@]12C | 89
COc1cccc(NC(=O)CC[C@@H](C)[C@H]2CC[C@H]3[C@@H]4[C@H](O)C[C@@H]5C[C@H](O)CC[C@]5(C)[C@H]4C[C@H](O)[C@]23C)c1 | 55

Compound | Activity [%]
C[C@H](CCC(=O)NCCc1cccs1)[C@H]1CC[C@H]2[C@@H]3[C@H](O)C[C@@H]4C[C@H](O)CC[C@]4(C)[C@H]3C[C@H](O)[C@]12C | 93
C[C@H](CCC(=O)NCc1ccccc1)[C@H]1CC[C@H]2[C@@H]3[C@H](O)C[C@@H]4C[C@H](O)CC[C@]4(C)[C@H]3C[C@H](O)[C@]12C | 70
C[C@H](CCC(=O)NCCN1CCCC1)[C@H]1CC[C@H]2[C@@H]3[C@H](O)C[C@@H]4C[C@H](O)CC[C@]4(C)[C@H]3C[C@H](O)[C@]12C | 101
C[C@H](CCC(=O)NC(CCC(=O)O)C(=O)O)[C@H]1CC[C@H]2[C@@H]3[C@H](O)C[C@@H]4C[C@H](O)CC[C@]4(C)[C@H]3C[C@H](O)[C@]12C (stereo partly specified) | 114
C[C@H](CCC(=O)NCCCN)[C@H]1CC[C@H]2[C@@H]3[C@H](O)C[C@@H]4C[C@H](O)CC[C@]4(C)[C@H]3C[C@H](O)[C@]12C.Cl | 124
C[C@H](CCC(=O)Nc1ccc(O)cc1)[C@H]1CC[C@H]2[C@@H]3[C@H](O)C[C@@H]4C[C@H](O)CC[C@]4(C)[C@H]3C[C@H](O)[C@]12C | 20
C[C@H](CCC(=O)Nc1cccc(F)c1)[C@H]1CC[C@H]2[C@@H]3[C@H](O)C[C@@H]4C[C@H](O)CC[C@]4(C)[C@H]3C[C@H](O)[C@]12C | 8
C[C@H](CCC(=O)Nc1ccc(N)cc1)[C@H]1CC[C@H]2[C@@H]3[C@H](O)C[C@@H]4C[C@H](O)CC[C@]4(C)[C@H]3C[C@H](O)[C@]12C.Cl | 82
C[C@H](CCC(=O)NCCCCN)[C@H]1CC[C@H]2[C@@H]3[C@H](O)C[C@@H]4C[C@H](O)CC[C@]4(C)[C@H]3C[C@H](O)[C@]12C.Cl | 104
C[C@H](CCC(=O)NCc1cccnc1)[C@H]1CC[C@H]2[C@@H]3[C@H](O)C[C@@H]4C[C@H](O)CC[C@]4(C)[C@H]3C[C@H](O)[C@]12C | 94
C[C@H](CCC(=O)NCCc1ccccc1)[C@H]1CC[C@H]2[C@@H]3[C@H](O)C[C@@H]4C[C@H](O)CC[C@]4(C)[C@H]3C[C@H](O)[C@]12C | 104
CCOC(=O)c1cccc(NC(=O)CC[C@@H](C)[C@H]2CC[C@H]3[C@@H]4[C@H](O)C[C@@H]5C[C@H](O)CC[C@]5(C)[C@H]4C[C@H](O)[C@]23C)c1 | 109
C[C@H](CCC(=O)NCCN1C(=O)c2ccccc2C1=O)[C@H]1CC[C@H]2[C@@H]3[C@H](O)C[C@@H]4C[C@H](O)CC[C@]4(C)[C@H]3C[C@H](O)[C@]12C | 78
COc1ccccc1NC(=O)CC[C@@H](C)[C@H]1CC[C@H]2[C@@H]3[C@H](O)C[C@@H]4C[C@H](O)CC[C@]4(C)[C@H]3C[C@H](O)[C@]12C | 8
C[C@H](CCC(=O)NCC(c1ccccc1)c1ccccc1)[C@H]1CC[C@H]2[C@@H]3[C@H](O)C[C@@H]4C[C@H](O)CC[C@]4(C)[C@H]3C[C@H](O)[C@]12C | 101
CCOC(=O)c1ccc(NC(=O)CC[C@@H](C)[C@H]2CC[C@H]3[C@@H]4[C@H](O)C[C@@H]5C[C@H](O)CC[C@]5(C)[C@H]4C[C@H](O)[C@]23C)cc1 | 105
C[C@H](CCC(=O)NC(Cc1ccccc1)C(=O)O)[C@H]1CC[C@H]2[C@@H]3[C@H](O)C[C@@H]4C[C@H](O)CC[C@]4(C)[C@H]3C[C@H](O)[C@]12C (stereo partly specified) | 108
COC(=O)C(Cc1ccccc1)NC(=O)CC[C@@H](C)[C@H]1CC[C@H]2[C@@H]3[C@H](O)C[C@@H]4C[C@H](O)CC[C@]4(C)[C@H]3C[C@H](O)[C@]12C (stereo partly specified) | 84
COc1ccc(NC(=O)CC[C@@H](C)[C@H]2CC[C@H]3[C@@H]4[C@H](O)C[C@@H]5C[C@H](O)CC[C@]5(C)[C@H]4C[C@H](O)[C@]23C)cc1 | 79
C[C@H](CCC(=O)NCc1ccc(Cl)c(Cl)c1)[C@H]1CC[C@H]2[C@@H]3[C@H](O)C[C@@H]4C[C@H](O)CC[C@]4(C)[C@H]3C[C@H](O)[C@]12C | 111
C[C@H](CCC(=O)NCc1ccccn1)[C@H]1CC[C@H]2[C@@H]3[C@H](O)C[C@@H]4C[C@H](O)CC[C@]4(C)[C@H]3C[C@H](O)[C@]12C | 93
